Experimental findings from ChEMBL document CHEMBL1149023, “Quinone-methide triterpenes and salaspermic acid from Kokoona ochracea” (1994) are described below.

One experiment concerns Lu1. The experiment can be described thus: Cytotoxicity against human Lu1 cells after 72 hrs by sulforhodamine B assay. It counts as functional. The following applies: Lu1, 72 h, read-out: ED50 (the source's name). The procedure, abridged: (§1)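 Cells went in triplicate into 4 concentrations (0.16–20 µg/ml) from DMSO stock, final DMSO 0.5% v/v, for 72 h at 37° in 5% CO2. Cells were fixed with cold 50% TCA and stained with 0.4% sulforhodamine B in 1% HOAc. Bound dye was dissolved in 10 mM Tris base and read at 515 nm. ED50 came from the averaged data as percent of DMSO controls. LNCaP and ZR-75-1 were kept in phenol red-free RPMI with hormone-free FBS plus 0.1 nM testosterone or estradiol, respectively.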
(In SRB staining, fixed cells bind dye roughly in proportion to their protein.)

Experiment [1] is described as follows: Cytotoxicity against human KBV1 cells after 72 hrs by sulforhodamine B assay in presence of vinblastine. The following applies: KB-V1, 72 h, read-out: ED50 (the source's name). It counts as functional.
A further experiment relates to ZR-75-1. The experiment can be described thus: Cytotoxicity against human ZR-75-1 cells after 72 hrs by sulforhodamine B assay. The class given is functional. The following applies: ZR-75-1, 72 h, read-out: ED50 (the source's name). Summed up: as §1
The nature of experiment [2]: Cytotoxicity against human U373 cells after 96 hrs by sulforhodamine B assay. It counts as functional, U-373MG ATCC. The following applies: U373 MG, read-out: ED50 (the source's name). The procedure, abridged:
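U373 cells were treated in triplicate at 4 concentrations (0.16–20 µg/ml), final DMSO 0.5%, for 96 h at 37° in 5% CO2. Cells were fixed with cold 50% TCA, stained with 0.4% sulforhodamine B in 1% HOAc, and the dye was solubilized in 10 mM Tris. OD was read at 515 nm and ED50 was taken from percent of DMSO control.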

Another experiment deals with MEL-2 (Homo sapiens). The experiment can be described thus: Cytotoxicity against human MEL-2 cells after 72 hrs by sulforhodamine B assay. To be noted: MEL-2, 72 h, read-out: ED50 (the source's name).
Another experiment concerns P388. The experiment can be described thus: Cytotoxicity against mouse P388 cells after 48 hrs by sulforhodamine B assay. To be noted: P388, 48 h, read-out: ED50 (the source's name). The class given is functional. The procedure, abridged: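 Murine P-388 was kept in Fisher's medium with 10% heat-inactivated FBS. Cells were exposed in triplicate to 4 concentrations (0.16–20 µg/ml), final DMSO 0.5%, for 48 h at 37° in 5% CO2. They were fixed with cold 20% TCA, stained with 0.4% sulforhodamine B, and read at 515 nm. ED50 was taken relative to DMSO controls.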

Another experiment relates to Col2. The experiment can be described thus: Cytotoxicity against human Col2 cells after 72 hrs by sulforhodamine B assay. To be noted: Col2, 72 h, read-out: ED50 (the source's name).
The nature of experiment [3]: Cytotoxicity against human BC1 cells after 72 hrs by sulforhodamine B assay. The class given is functional. To be noted: BC1, 72 h, read-out: ED50 (the source's name). Summed up:
as §1

The test system of another experiment is LNCaP. The experiment can be described thus: Cytotoxicity against human LNCAP cells after 72 hrs by sulforhodamine B assay. It counts as functional. The following applies: read-out: ED50 (the source's name). Summed up: as §1
Experiment [4] is described as follows: Cytotoxicity against human KBV1 cells after 72 hrs by sulforhodamine B assay in absence of vinblastine. It counts as functional. The following applies: KB-V1, 72 h, read-out: ED50 (the source's name).
In a further experiment the test system is A-431. The experiment can be described thus: Cytotoxicity against human A431 cells after 72 hrs by sulforhodamine B assay. It counts as functional. To be noted: A-431, 72 h, read-out: ED50 (the source's name). Summed up:
as §1

For the next experiment, the system named is HT-1080. The experiment can be described thus: Cytotoxicity against human HT1080 cells after 48 hrs by sulforhodamine B assay. It counts as functional. The following applies: HT-1080, 48 h, read-out: ED50 (the source's name). Summed up:
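HT-1080 was kept in MEME with 1% NAA and 10% heat-inactivated FBS. Cells were treated in triplicate at 4 concentrations (0.16–20 µg/ml), final DMSO 0.5%, for 48 h at 37° in 5% CO2. They were fixed with cold 50% TCA and stained with sulforhodamine B; OD was read at 515 nm. ED50 was taken against DMSO-only controls.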

A further experiment has as its system KB. The experiment can be described thus: Cytotoxicity against human KB cells after 72 hrs by sulforhodamine B assay. The following applies: read-out: ED50 (the source's name). It counts as functional. The procedure, abridged:
as §1

Molecules are shown by their SMILES. ≈ marks a conversion by molar mass, not a printed value.

`CC1=C(O)C(=O)C=C2C1=CC=C1[C@@]2(C)CC[C@@]2(C)[C@@H]3C[C@@](C)(O)C(=O)C[C@]3(C)CC[C@]12C`: the EC50 in the experiment on Lu1 worked out at 2.2 µg/mL (≈ 5.04 µM); in experiment [1] it was 3.3 µg/mL; with ZR-75-1 it was 1 µg/mL (≈ 2.29 µM); in experiment [2] it was 0.8 µg/mL (≈ 1.83 µM); with MEL-2 (Homo sapiens), 1.5 µg/mL (≈ 3.44 µM); in the experiment on P388, 2 µg/mL (≈ 4.58 µM). Further, the EC50 in the experiment on Col2 was determined as 5.8 µg/mL (≈ 13.3 µM); in experiment [3] it was 0.9 µg/mL (≈ 2.06 µM); in the experiment on LNCaP, 1 µg/mL (≈ 2.29 µM); in experiment [4], 3 µg/mL (≈ 6.87 µM); in the experiment with A-431 it was 1.1 µg/mL (≈ 2.52 µM); with HT-1080, 2.1 µg/mL (≈ 4.81 µM). Moreover, the EC50 with KB was 1.7 µg/mL (≈ 3.89 µM).
On to `COC(=O)[C@]1(C)CC[C@]2(C)CC[C@]3(C)[C@H]4CC[C@]5(COC(C)=O)[C@@H](C)C(=O)CC[C@H]5[C@]4(C)CC[C@@]3(C)[C@@H]2C1`, for which the EC50 is 11.9 µg/mL (≈ 22.5 µM) with Lu1; 12 µg/mL in experiment [1]; 6.2 µg/mL (≈ 11.7 µM) in the experiment on ZR-75-1; above 20 µg/mL in experiment [2]; above 20 µg/mL in the experiment on MEL-2 (Homo sapiens); above 5 µg/mL in the experiment with P388. For the same compound, the EC50 in the experiment on Col2 was above 20 µg/mL; in [3], above 20 µg/mL; in the experiment with LNCaP, 11.8 µg/mL (≈ 22.3 µM); in experiment [4], 9.8 µg/mL (≈ 18.5 µM); in the experiment with A-431, 5.2 µg/mL (≈ 9.83 µM); in the experiment on HT-1080, 10 µg/mL (≈ 18.9 µM). Moreover, the EC50 with KB was 10.1 µg/mL (≈ 19.1 µM).
With `CC1=C(O)C(=O)C=C2C1=CC=C1[C@@]2(C)CC[C@@]2(C)[C@@H]3C[C@](C)(C(=O)O)CC[C@]3(C)CC[C@]12C` [CELASTROL], the EC50 in the experiment on Lu1 amounted to 1.3 µg/mL (≈ 2.88 µM); in [1], 1.7 µg/mL; with ZR-75-1 it was 0.4 µg/mL (≈ 0.888 µM); in experiment [2] it was 0.4 µg/mL (≈ 0.888 µM); with MEL-2 (Homo sapiens) it was 0.6 µg/mL (≈ 1.33 µM); in the experiment on P388, 3.5 µg/mL (≈ 7.77 µM). Also, the EC50 came to 2.3 µg/mL (≈ 5.1 µM) with Col2; 0.3 µg/mL (≈ 0.666 µM) in experiment [3]; 0.3 µg/mL (≈ 0.666 µM) with LNCaP; 2.4 µg/mL (≈ 5.33 µM) in experiment [4]; 0.6 µg/mL (≈ 1.33 µM) in the experiment on A-431; 0.5 µg/mL (≈ 1.11 µM) with HT-1080. In the experiment on KB, the EC50 was 1.2 µg/mL (≈ 2.66 µM).
Regarding `COC(=O)[C@]1(C)CC[C@]2(C)CC[C@]3(C)[C@H]4CC[C@@]56CO[C@@](O)(CC[C@H]5[C@]4(C)CC[C@@]3(C)[C@@H]2C1)[C@@H]6C` [SALASPERMIC ACID METHYL ESTER], the EC50 was above 20 µg/mL with Lu1; above 20 µg/mL in [1]; above 20 µg/mL with ZR-75-1; above 20 µg/mL in experiment [2]; above 20 µg/mL in the experiment with MEL-2 (Homo sapiens); above 5 µg/mL in the experiment on P388. In addition, the EC50 (in the experiment on Col2; in experiment [3]; in the experiment with LNCaP; in experiment [4]; in the experiment with A-431; in the experiment on HT-1080) was above 20 µg/mL each time. The EC50 in the experiment on KB is above 20 µg/mL.
As for `C[C@@H]1[C@@]23CC[C@H]4[C@@](C)(CC[C@@]5(C)[C@@H]6C[C@](C)(C(=O)O)CC[C@]6(C)CC[C@]45C)[C@@H]2CC[C@@]1(O)OC3` [SALASPERMIC ACID], the EC50 was above 20 µg/mL with Lu1; above 20 µg/mL in experiment [1]; above 20 µg/mL in the experiment on ZR-75-1; above 20 µg/mL in experiment [2]; above 20 µg/mL in the experiment on MEL-2 (Homo sapiens); above 5 µg/mL with P388. In addition, the EC50 (with Col2; in experiment [3]; in the experiment with LNCaP; in experiment [4]; with A-431; with HT-1080) was above 20 µg/mL throughout. Further, in the experiment with KB, the EC50 is above 20 µg/mL.
Take `CC1=C(O)C(=O)C=C2C1=CC=C1[C@@]2(C)CC[C@@]2(C)[C@@H]3C[C@@H](C)C(=O)C[C@]3(C)CC[C@]12C` [TINGENONE]: the EC50 in the experiment on Lu1 came out at 0.6 µg/mL (≈ 1.43 µM); in [1], 0.5 µg/mL; with ZR-75-1 it was 0.2 µg/mL (≈ 0.476 µM); in experiment [2], 0.6 µg/mL (≈ 1.43 µM); in the experiment with MEL-2 (Homo sapiens), 0.2 µg/mL (≈ 0.476 µM); in the experiment on P388 it was 0.1 µg/mL (≈ 0.238 µM). Moreover, the EC50 was found to be 0.2 µg/mL (≈ 0.476 µM) with Col2; 0.3 µg/mL (≈ 0.713 µM) in experiment [3]; 0.7 µg/mL (≈ 1.66 µM) in the experiment on LNCaP; 0.4 µg/mL (≈ 0.951 µM) in experiment [4]; 0.4 µg/mL (≈ 0.951 µM) with A-431; 0.7 µg/mL (≈ 1.66 µM) in the experiment with HT-1080. Also, the EC50 in the experiment with KB was 0.9 µg/mL (≈ 2.14 µM).
